The text below walks through data of ChEMBL document CHEMBL5053485, “Targeting Acute Myelogenous Leukemia Using Potent Human Dihydroorotate Dehydrogenase Inhibitors Based on the 2-Hydroxypyrazolo[1,5-a]pyridine Scaffold: SAR of the Biphenyl Moiety” (J Med Chem, 2021).

The logD is lipophilicity at a set pH, counting ionised and neutral species. Broadly, the solubility is the concentration that dissolves in the medium under given conditions. A higher solubility goes with a readily soluble substance.

The source made the active and inactive calls. The calls are words filed in the database; no cut-off is given here.

Data set [1] concerns Jurkat. The data set can be described thus: Cytotoxicity against human Jurkat cells assessed as concentration required to induce more than 30% cytotoxicity incubated for 3 days by CSFE dye based assay. The following applies: 72 h, time 3 day. Type of data set: cell-based.
Data set [2] concerns THP-1. The data set can be described thus: Induction of cell differentiation in human THP-1 cells assessed as CD14 expression at 0.1 uM after 3 days by flow cytometric analysis. Type of data set: functional, cell-based. The following applies: time 3.0 day. For orientation: In flow cytometry, cells or beads pass a laser one at a time.
For data set [3], the system named is THP-1. The data set can be described thus: Induction of apoptosis in human THP-1 cells at 0.1 uM after 3 days by Annexin-V-FITC staining based flow cytometry relative to control. Type of data set: functional, cell-based. The following applies: time 3.0 day. A digest of the protocol:
(§1)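 After 3 days, annexin V-FITC was read by flow cytometry. Significance versus DMSO used two-tailed paired t tests (P < 0.05). The assay was also run with 100 μM uridine.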

Data set [4] is described as follows: n-Octanol/PBS partition coefficient, logD of the compound at pH 7.4 incubated for 20 mins by shake flask method. Type of data set: physicochemical.
Data set [5] is described as follows: Solubility of compound in PBS at pH 7.4 after 24 hrs by UHPLC analysis. Type of data set: physicochemical.
Data set [6] can be described thus: Protein binding in human serum at 50 uM after 1 hr by RP-UHPLC method. Type of data set: ADME, cell-free. The following applies: read-out: PB (converted).
The nature of data set [7]: Metabolic stability in Sprague-Dawley rat liver microsomes assessed as parent compound remaining after 30 mins. Type of data set: ADME, Microsome. The following applies: 0.5 h. A digest of the protocol:
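The regenerating system contained MgCl₂, NADP⁺, Glu6P and G6PDH. Controls were heat-inactivated microsomes and no regenerating system. Samples taken at 0–120 min were quenched in cold acetonitrile and analysed by HPLC–HRMS.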

The test system of data set [8] is THP-1. The data set can be described thus: Induction of cell differentiation in human THP-1 cells assessed as CD14 expression at 1 uM after 3 days by flow cytometric analysis. Type of data set: functional, cell-based. The following applies: time 3.0 day.
In data set [9] the test system is THP-1. The data set can be described thus: Induction of apoptosis in human THP-1 cells at 1 uM after 3 days by Annexin-V-FITC staining based flow cytometry relative to control. Type of data set: functional, cell-based. The following applies: time 3.0 day. In a few lines:
as §1

Consider `O=C(Nc1c(F)c(F)c(-c2cccc(C(F)(F)F)c2)c(F)c1F)c1c(O)nn2ccccc12`, for which the Activity in data set [1] was above 100 µM. Also, the outcome in data set [2] and in [3] was Active.

Consider `CCn1c(CO)nn(-c2cc(O[C@@H](C)C(F)(F)F)c(C(=O)Nc3c(F)cccc3Cl)cc2F)c1=O`, for which the logD at 20 min in data set [4] came to 2.7. Further, the solubility at 24 h in [5] is below 1 µM. Besides, the fraction unbound at 1 h, 50 µM in data set [6] is 0.099.

Turning to `CCCOc1cccc(-c2c(F)c(F)c(NC(=O)c3c(O)nn4ccccc34)c(F)c2F)c1`, in data set [1], the Activity was above 100 µM. In data set [7], the Stability entry is “Unstable”. Besides, the outcome in [2] and in data set [3] was Active.

As for `Cc1c(-c2ccc(-c3ccccc3F)cc2)nc2ccc(F)cc2c1C(=O)O` [BREQUINAR], the logD at 20 min in data set [4] worked out at 1.83.

On to `O=C(Nc1c(F)c(F)c(-c2cccc(OC(F)(F)F)c2)c(F)c1F)c1c(O)nn2ccccc12`, for which the Activity in [1] was above 100 µM. The outcome in data set [2] and in [3] was Active.

Regarding `COc1cccc(-c2cc(F)c(Nc3ncccc3C(=O)O)c(F)c2)c1` [ASLAN-003], the fraction unbound at 1 h, 50 µM in data set [6] was below 0.01.

In data set [4], `O=C(Nc1c(F)c(F)c(-c2cccc(F)c2)c(F)c1F)c1c(O)nn2ccccc12` yielded a logD at 20 min of 2.09. In addition, the outcome in data set [2] and in data set [3] was Active.

For the molecule `O=C(Nc1c(F)c(F)c(-c2ccnc(C(F)(F)F)c2)c(F)c1F)c1c(O)nn2ccccc12`, the outcome in data set [8] and in data set [9] was inactive.

Take `O=C(Nc1c(F)c(F)c(-c2cccnc2)c(F)c1F)c1c(O)nn2ccccc12`: the outcome in data set [8] and in data set [9] was inactive.

`COc1cccc(-c2c(F)c(F)c(NC(=O)c3c(O)nn4ccccc34)c(F)c2F)c1`: the result in data set [2] and in [3] was Active.

Consider `O=C(Nc1c(F)c(F)c(N2CCOCC2)c(F)c1F)c1c(O)nn2ccccc12`, for which the outcome in [8] and in data set [9] was inactive.

In turn, `O=C(Nc1c(F)c(F)c(-c2ccccc2)c(F)c1F)c1c(O)nn2c(Cl)cccc12` yielded a solubility at 24 h in data set [5] below 6 µM.

For the molecule `O=C(Nc1c(F)c(F)c(-c2cccc(O)c2)c(F)c1F)c1c(O)nn2ccccc12`, the outcome in [8] and in data set [9] was inactive.

Regarding `O=C(Nc1c(F)c(F)c(-c2ccccc2)c(F)c1F)c1c(O)nn2c1CCCC2`, the solubility at 24 h in data set [5] is below 6 µM.
